According to ChEMBL document CHEMBL1134642, “Dicationic bis(9-methylphenazine-1-carboxamides): relationships between biological activity and linker chain structure for a series of potent topoisomerase targeted anticancer drugs” (J Med Chem, 2001):

Assays:
[1] = Inhibitory concentration required to reduce cell number to 50% of control cultures in JLc(Jurkat human leukemia); type: functional
Outline: (§1)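 Murine P388 leukemia, Lewis lung carcinoma (LL), and human Jurkat leukemia (JLC) cells, plus amsacrine- and doxorubicin-resistant Jurkat derivatives (JLA, JLD), were grown with drug. Seeding per well was 4.5×10^3 (P388), 10^3 (LL) and 3.75×10^3 (Jurkat). Exposure was 3 days (P388) or 4 days (others). Growth was read by [3H]TdR uptake (P388) or sulforhodamine assay. IC50 is the drug concentration (nM) halving cell number versus controls. Ratios are JLA/JLC and JLD/JLC IC50. Independent assays were run in duplicate.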

[2] = tested on: Lewis lung carcinoma cell line; assay: Inhibitory concentration required to reduce cell number to 50% of control cultures in LL(Lewis lung carcinoma cell line); type: functional, cell-based; conditions: Mus musculus; outline: as §1
[3] = Ratio of IC50 values obtained from Jurkat lines, (JLa /JLc); type: functional, Homo sapiens; outline: as §1
[4] = Ratio of IC50 values obtained from Jurkat lines, (JLd /JLc); type: functional, Homo sapiens; outline: as §1
P388 = assay: Inhibitory concentration required to reduce cell number to 50% of control cultures in P388 (murine leukemia cell line); type: functional, cell-based; conditions: Mus musculus; outline: as §1
[5] = Concentration of the drug to reduce cell number to 50% of controls in AuxB1 cell line; type: functional, cell-based
D3F = assay: Concentration of the drug to reduce cell number to 50% of controls in D3F cell line; type: functional, cell-based
HT-29 [6] = assay: Inhibitory concentration required to reduce cell growth to 50% of control cultures in the HT-29 human cell line; type: functional
HT-29 [7] = assay: Inhibitory concentration of the drug resulting in inhibition of cell growth to 50% of controls in HT-29 (human colon); type: functional, cell-based
MOLT-4 = assay: Inhibitory concentration of the drug resulting in inhibition of cell growth to 50% of controls in MOLT-4 (human leukemia); type: functional, cell-based
MCF7 = assay: Inhibitory concentration required to reduce cell growth to 50% of control cultures in the MCF-7 human cell line; type: functional
Mus musculus [8] = assay: In vivo activity in colon 38 model for tumor growth delay after i.p. administration of 13.3 mg/kg in C57/B1 mice; type: functional; conditions: route intraperitoneal
Outline: (§2)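 Treatment started at about 4 mm diameter, with 5 mice per group. Hydrochloride salts in distilled water were given intraperitoneally at 0.01 mL/g, q4d × 3. Calliper measurements were taken three times weekly; volume = 0.52·a²·b. Growth delay is the time for mean tumour volume to reach 4-fold pretreatment volume.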

Mus musculus [9] = assay: In vivo activity in colon 38 model for tumor growth delay after i.p. administration of 20 mg/kg in C57/B1 mice; type: functional; conditions: route intraperitoneal; outline: as §2
Mus musculus [10] = assay: In vivo activity in colon 38 model for tumor growth delay after i.p. administration of 8.9 mg/kg in C57/B1 mice; type: functional; conditions: route intraperitoneal; outline: as §2
[11] = Inhibitory concentration required to reduce cell growth to 50% of control cultures in the NCI-ADR human cell line; type: functional; conditions: NCI/ADR-RES
SK-OV-3 = assay: Inhibitory concentration required to reduce cell growth to 50% of control cultures in the SKOV3 human cell line; type: functional
U-937 = assay: Inhibitory concentration of the drug resulting in inhibition of cell growth to 50% of controls in U937 (human leukemia); type: functional, cell-based
[12] = (§3) Average GI50 value for the drug over the whole cell line panel; type: functional
[13] = Ratio of IC50 values obtained from D3F-C10 and D3F cell lines; type: functional
CAKI-1 = assay: Inhibitory concentration required to reduce cell growth to 50% of control cultures in the CAK1 human cell line; type: functional
HCT-116 = assay: Inhibitory concentration required to reduce cell growth to 50% of control cultures in the HTC116 human cell line; type: functional
[14] = Ratio of IC50 values obtained from CHrC5 and AuxB1 cell lines; type: functional
Mus musculus [15] = assay: In vivo activity in HT-29 model for tumor growth delay after i.p. administration of 13.3 mg/kg in nude mice; conditions: route intraperitoneal
[16] = tested on: Lewis lung carcinoma cell line; assay: Inhibitory concentration required to reduce cell number to 50% of control cultures in LL (Lewis lung carcinoma cell line); type: functional, cell-based; conditions: Mus musculus; outline: as §1
Whole cell line panel = assay: as §3; type: functional
Mus musculus [17] = assay: In vivo activity in colon 38 model for tumor growth delay after i.p. administration of 30 mg/kg in C57/B1 mice; type: functional; conditions: route intraperitoneal; outline: as §2
Mus musculus [18] = assay: In vivo activity in HT-29 model for tumor growth delay after i.p. administration of 20 mg/kg in nude mice; conditions: route intraperitoneal

## Cc1cccc2cc3cccc(C(=O)NCCN(C)C)c3nc12
[1]
  IC50: 46 nM
[2]
  IC50: 5.6 nM
[3]
  Ratio: 4.6
[4]
  Ratio: 4.8

## CCN(CCNC(=O)c1cccc2nc3cccc(C)c3nc12)CCN(CC)CCNC(=O)c1cccc2nc3cccc(C)c3nc12
[1]
  IC50: 16 nM
[2]
  IC50: 48 nM
P388
  IC50: 170 nM
[3]
  Ratio: 0.6
[4]
  Ratio: 0.7

## Cc1cccc2nc3cccc(C(=O)NCCNCCNCCNC(=O)c4cccc5nc6cccc(C)c6nc45)c3nc12
[5]
  IC50: 3.7 nM
D3F
  IC50: 4.4 nM
HT-29 [6]
  GI50: < 10 nM
HT-29 [7]
  IC50: 0.08 nM
[1]
  IC50: 0.18 nM
[2]
  IC50: 2.8 nM
MOLT-4
  IC50: 0.0062 nM
MCF7
  GI50: < 10 nM
Mus musculus [8]
  Growth delay: 4 days
Mus musculus [9]
  Growth delay: 7 days
Mus musculus [10]
  Growth delay: 2.8 days
[11]
  GI50: 15 nM
P388
  IC50: 21 nM
SK-OV-3
  GI50: < 10 nM
U-937
  IC50: 0.047 nM
[12]
  GI50: 13 nM
[13]
  Ratio: 0.91
[3]
  Ratio: 0.5
[4]
  Ratio: 0.9
CAKI-1
  GI50: < 10 nM
HCT-116
  GI50: < 10 nM
[14]
  Ratio: 47.1
Mus musculus [15]
  Growth delay: 2.4 days

## Cc1cccc2nc3cccc(C(=O)NCCN(C)CCN(C)CCNC(=O)c4cccc5nc6cccc(C)c6nc45)c3nc12
[1]
  IC50: 5.3 nM
[2]
  IC50: 20 nM
P388
  IC50: 33 nM
[3]
  Ratio: 0.4
[4]
  Ratio: 0.6

## Cc1cccc2nc3cccc(C(=O)NCCCN(C)CCCNC(=O)c4cccc5nc6cccc(C)c6nc45)c3nc12
[5]
  IC50: 0.57 nM
D3F
  IC50: 2.9 nM
HT-29 [6]
  GI50: < 10 nM
HT-29 [7]
  IC50: 1.5 nM
[1]
  IC50: 5.6 nM
[16]
  IC50: 3.3 nM
MOLT-4
  IC50: 0.35 nM
MCF7
  GI50: < 10 nM
[11]
  GI50: 19 nM
SK-OV-3
  GI50: 220 nM
U-937
  IC50: 6.9 nM
Whole cell line panel
  GI50: 20 nM
[13]
  Ratio: 0.57
[3]
  Ratio: 0.6
[4]
  Ratio: 0.6
CAKI-1
  GI50: < 10 nM
HCT-116
  GI50: < 10 nM
[14]
  Ratio: 31.3

## Cc1cccc2nc3cccc(C(=O)NCCN(C)CCCN(C)CCNC(=O)c4cccc5nc6cccc(C)c6nc45)c3nc12
HT-29 [6]
  GI50: < 10 nM
[1]
  IC50: 0.08 nM
[2]
  IC50: 0.3 nM
MCF7
  GI50: < 10 nM
[11]
  GI50: < 0.1 nM
P388
  IC50: 1.6 nM
SK-OV-3
  GI50: < 0.1 nM
[12]
  GI50: 0.29 nM
[3]
  Ratio: 0.4
[4]
  Ratio: 0.8
CAKI-1
  GI50: < 0.1 nM
HCT-116
  GI50: < 0.1 nM

## Cc1cccc2nc3cccc(C(=O)NCCCCNCCCCNCCCCNC(=O)c4cccc5nc6cccc(C)c6nc45)c3nc12
[1]
  IC50: 67 nM
[2]
  IC50: 290 nM
P388
  IC50: 890 nM
[3]
  Ratio: 0.3
[4]
  Ratio: 0.9

## Cc1cccc2nc3cccc(C(=O)NCCCCN4CCN(CCCCNC(=O)c5cccc6nc7cccc(C)c7nc56)CC4)c3nc12
[1]
  IC50: 1.1 nM
[2]
  IC50: 0.34 nM
P388
  IC50: 96 nM
[3]
  Ratio: 0.5
[4]
  Ratio: 0.5

## Cc1ccc(C)c2nc3c(C(=O)NCCNCCNCCNC(=O)c4cccc5nc6c(C)ccc(C)c6nc45)cccc3nc12
[5]
  IC50: 4.5 nM
D3F
  IC50: 6.5 nM
HT-29 [7]
  IC50: 0.15 nM
[1]
  IC50: 0.6 nM
[2]
  IC50: 3.9 nM
MOLT-4
  IC50: 0.067 nM
Mus musculus [8]
  Growth delay: 2.4 days
Mus musculus [9]
  Growth delay: 4.4 days
Mus musculus [17]
  Growth delay: 7.5 days
Mus musculus [10]
  Growth delay: 2.8 days
P388
  IC50: 8.3 nM
U-937
  IC50: 0.52 nM
[13]
  Ratio: 0.77
[3]
  Ratio: 0.5
[4]
  Ratio: 0.6
[14]
  Ratio: 30.3
Mus musculus [18]
  Growth delay: 7.8 days

## O=C1c2cccc3cccc(c23)C(=O)N1CCNCCCNCCN1C(=O)c2cccc3cccc(c23)C1=O [ELINAFIDE]
HT-29 [7]
  IC50: 0.15 nM
[1]
  IC50: 0.7 nM
[2]
  IC50: 11 nM
MOLT-4
  IC50: 0.037 nM
P388
  IC50: 1.5 nM
U-937
  IC50: 0.34 nM
[3]
  Ratio: 0.3
[4]
  Ratio: 0.6

## Cc1cccc2nc3cccc(C(=O)NCCCN4CCN(CCCNC(=O)c5cccc6nc7cccc(C)c7nc56)CC4)c3nc12
[1]
  IC50: 1.3 nM
[2]
  IC50: 0.46 nM
P388
  IC50: 48 nM
[3]
  Ratio: 0.8
[4]
  Ratio: 0.7

## Cc1cccc2nc3cccc(C(=O)NCCCNCCCCNCCCNC(=O)c4cccc5nc6cccc(C)c6nc45)c3nc12
HT-29 [6]
  GI50: 366 nM
[1]
  IC50: 8.7 nM
[2]
  IC50: 112 nM
MCF7
  GI50: 74 nM
[11]
  GI50: 906 nM
P388
  IC50: 880 nM
SK-OV-3
  GI50: 13600 nM
[12]
  GI50: 2000 nM
[3]
  Ratio: 0.2
[4]
  Ratio: 1.2
CAKI-1
  GI50: 8280 nM
HCT-116
  GI50: 335 nM

## Cc1cccc2nc3cccc(C(=O)NCCN(C)C)c3nc12
[1]
  IC50: 207 nM
[2]
  IC50: 39 nM
P388
  IC50: 18 nM
[3]
  Ratio: 1.1
[4]
  Ratio: 1.1

## Cc1cccc2nc3cccc(C(=O)NCCN4CCN(CCNC(=O)c5cccc6nc7cccc(C)c7nc56)CC4)c3nc12
[1]
  IC50: 11 nM
[2]
  IC50: 12 nM
P388
  IC50: 2240 nM
[3]
  Ratio: 0.6
[4]
  Ratio: 0.9

## Cc1ccc(Cl)c2nc3cccc(C(=O)NCCNCCNCCNC(=O)c4cccc5nc6c(Cl)ccc(C)c6nc45)c3nc12
[1]
  IC50: 0.6 nM
[2]
  IC50: 10 nM
P388
  IC50: 37 nM
[3]
  Ratio: 0.4
[4]
  Ratio: 0.8

## Cc1cccc2nc3cccc(C(=O)NCCCNCCCNCCCNC(=O)c4cccc5nc6cccc(C)c6nc45)c3nc12
[1]
  IC50: 1.3 nM
[2]
  IC50: 31 nM
P388
  IC50: 430 nM
[3]
  Ratio: 0.5
[4]
  Ratio: 1

## Cc1cccc2nc3cccc(C(=O)NCCCNCCNCCCNC(=O)c4cccc5nc6cccc(C)c6nc45)c3nc12
HT-29 [6]
  GI50: 27 nM
[1]
  IC50: 1.7 nM
[2]
  IC50: 35 nM
MCF7
  GI50: 24 nM
[11]
  GI50: 8030 nM
P388
  IC50: 740 nM
SK-OV-3
  GI50: 8890 nM
[12]
  GI50: 524 nM
[3]
  Ratio: 0.4
[4]
  Ratio: 1.3
CAKI-1
  GI50: 1000 nM
HCT-116
  GI50: 21 nM

## Cc1cccc2nc3cccc(C(=O)NCCNCCCNCCNC(=O)c4cccc5nc6cccc(C)c6nc45)c3nc12
[1]
  IC50: 0.24 nM
[2]
  IC50: 1.2 nM
P388
  IC50: 7.4 nM
[3]
  Ratio: 0.7
[4]
  Ratio: 0.6

## CCCN(CCNC(=O)c1cccc2nc3cccc(C)c3nc12)CCN(CCC)CCNC(=O)c1cccc2nc3cccc(C)c3nc12
[1]
  IC50: 46 nM
[2]
  IC50: 120 nM
P388
  IC50: 250 nM
[3]
  Ratio: 0.5
[4]
  Ratio: 0.8
